The target of data set [1] is T1, Bromodomain-containing protein 4 (Homo sapiens, UniProt O60885). The data set can be described thus: Inhibition of recombinant His6-tagged human BRD4 bromodomain 1 expressed in Escherichia coli BL21(DE3)-R3-pRARE2 cells preincubated for 30 mins followed by H4KAc4 peptide substrate addition measured after 30 mins by AlphaScreen assay. Background: Bead proximity is the source of the signal in Alpha formats.

The nature of data set [2]: Apparent half life in human liver microsomes at 3 uM. The data set is classed as ADME, microsome. Conditions: read-out: t1/2(app). A general note: Liver microsomes are vesicles of endoplasmic reticulum, rich in cytochrome P450 enzymes.
Data set [3] can be described thus: Intrinsic clearance in human liver microsomes at 3 uM. The data set is classed as ADME, microsome. Particulars: read-out: CLH.
Data set [4] addresses Bromodomain-containing protein 2 (Homo sapiens) (UniProt P25440). The data set can be described thus: Inhibition of human partial length BRD2 bromodomain 1 (K71 to N194 residues) expressed in bacterial expression system assessed as residual activity at 1 uM by BROMOscan assay relative to control.
For another data set, the system named is MCF7. Nature of the data set: Growth inhibition of human MCF7 cells after 48 hrs by SRB assay. The data set is classed as functional. Conditions: MCF7, 48 h. The method, boiled down: (§1)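 In-house assay. Cells were seeded into 96-well plates at a density for exponential growth and treated with a concentration range for 48 h. They were then fixed in 10% (w/v) TCA and stained with sulforhodamine B. The 50% growth-inhibitory concentration relative to control cells was calculated as the mean of three repeats ± standard deviation.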
For orientation: The SRB assay estimates cell density from bound dye.

Data set [5] deals with Histone acetyltransferase KAT2B (Homo sapiens) (UniProt Q92831). Nature of the data set: Inhibition of human partial length PCAF (G715 to D831 residues) expressed in bacterial expression system assessed as residual activity at 1 uM by BROMOscan assay relative to control.
In data set [6] the target is Bromodomain-containing protein 3 (Homo sapiens) (UniProt Q15059). The data set can be described thus: Inhibition of human partial length BRD3 bromodomain 1 (P24 to E144 residues) expressed in bacterial expression system assessed as residual activity at 1 uM by BROMOscan assay relative to control.
Data set [7] concerns the target Bromodomain-containing protein 9 (Homo sapiens) (UniProt Q9H8M2). Nature of the data set: Inhibition of human partial length BRD9 (R130 to V259 residues) expressed in bacterial expression system assessed as residual activity at 1 uM by BROMOscan assay relative to control.
Data set [8] deals with T1, Bromodomain-containing protein 4. Nature of the data set: Inhibition of human partial length BRD4 bromodomain 2 (K333 to E460 residues) expressed in bacterial expression system assessed as residual activity at 1 uM by BROMOscan assay relative to control.
Data set [9] addresses ATPase family AAA domain-containing protein 2B (Homo sapiens) (UniProt Q9ULI0). Nature of the data set: Inhibition of human partial length ATAD2B (Q955 to R1082 residues) expressed in bacterial expression system assessed as residual activity at 1 uM by BROMOscan assay relative to control.
Data set [10] concerns the target SWI/SNF-related matrix-associated actin-dependent regulator of chromatin subfamily A member 4 (Homo sapiens) (UniProt P51532). The data set can be described thus: Inhibition of human partial length SMARCA4 (A1448 to S1575 residues) expressed in bacterial expression system assessed as residual activity at 1 uM by BROMOscan assay relative to control.
Data set [11] addresses T1, Bromodomain-containing protein 4. The data set can be described thus: Inhibition of human partial length BRD4 bromodomain 1 (N44 to E168 residues) expressed in bacterial expression system assessed as residual activity at 1 uM by BROMOscan assay relative to control.
The target is the same in data set [12]. Nature of the data set: Binding affinity to His6-tagged human BRD4 bromodomain 1 expressed in Escherichia coli BL21(DE3)-R3-pRARE2 cells by isothermal titration calorimetric method.
For another data set, the system named is HT-29. The data set can be described thus: Growth inhibition of human HT-29 cells after 48 hrs by SRB assay. The data set is classed as functional. Conditions: HT-29, 48 h. The method, boiled down:
as §1

Data set [13] addresses CREB-binding protein (Homo sapiens) (UniProt Q92793). The data set can be described thus: Inhibition of human partial length CREBBP (R1081 to G1197 residues) expressed in bacterial expression system assessed as residual activity at 1 uM by BROMOscan assay relative to control.
The target of data set [14] is Bromodomain and WD repeat-containing protein 1 (Homo sapiens) (UniProt Q9NSI6). Nature of the data set: Inhibition of human partial length WDR9 bromodomain 2 (A1310 to E1430 residues) expressed in bacterial expression system assessed as residual activity at 1 uM by BROMOscan assay relative to control.
The subject of a further data set is A498. Nature of the data set: Growth inhibition of human A498 cells after 48 hrs by SRB assay. In kind it is functional. Conditions: A498, 48 h. Put shortly: as §1
A further data set deals with Peregrin (Homo sapiens) (UniProt P55201). The data set can be described thus: Inhibition of human partial length BRPF1 (E627 to G740 residues) expressed in bacterial expression system assessed as residual activity at 1 uM by BROMOscan assay relative to control.
The target in data set [15] is Bromodomain testis-specific protein (Homo sapiens) (UniProt Q58F21). Nature of the data set: Inhibition of human partial length BRDT bromodomain 1 (N21 to E137 residues) expressed in bacterial expression system assessed as residual activity at 1 uM by BROMOscan assay relative to control.

Molecules are shown by their SMILES.

In general, GI50 refers to the concentration that inhibits growth by half. Read a high GI50 as lower sensitivity of the cells. As a reminder, the Kd is the constant that tells how readily two partners part at equilibrium. Higher therefore signals lower affinity.

Chain of CREB-binding protein (Homo sapiens) (Q92793 2-2442 limits assumed): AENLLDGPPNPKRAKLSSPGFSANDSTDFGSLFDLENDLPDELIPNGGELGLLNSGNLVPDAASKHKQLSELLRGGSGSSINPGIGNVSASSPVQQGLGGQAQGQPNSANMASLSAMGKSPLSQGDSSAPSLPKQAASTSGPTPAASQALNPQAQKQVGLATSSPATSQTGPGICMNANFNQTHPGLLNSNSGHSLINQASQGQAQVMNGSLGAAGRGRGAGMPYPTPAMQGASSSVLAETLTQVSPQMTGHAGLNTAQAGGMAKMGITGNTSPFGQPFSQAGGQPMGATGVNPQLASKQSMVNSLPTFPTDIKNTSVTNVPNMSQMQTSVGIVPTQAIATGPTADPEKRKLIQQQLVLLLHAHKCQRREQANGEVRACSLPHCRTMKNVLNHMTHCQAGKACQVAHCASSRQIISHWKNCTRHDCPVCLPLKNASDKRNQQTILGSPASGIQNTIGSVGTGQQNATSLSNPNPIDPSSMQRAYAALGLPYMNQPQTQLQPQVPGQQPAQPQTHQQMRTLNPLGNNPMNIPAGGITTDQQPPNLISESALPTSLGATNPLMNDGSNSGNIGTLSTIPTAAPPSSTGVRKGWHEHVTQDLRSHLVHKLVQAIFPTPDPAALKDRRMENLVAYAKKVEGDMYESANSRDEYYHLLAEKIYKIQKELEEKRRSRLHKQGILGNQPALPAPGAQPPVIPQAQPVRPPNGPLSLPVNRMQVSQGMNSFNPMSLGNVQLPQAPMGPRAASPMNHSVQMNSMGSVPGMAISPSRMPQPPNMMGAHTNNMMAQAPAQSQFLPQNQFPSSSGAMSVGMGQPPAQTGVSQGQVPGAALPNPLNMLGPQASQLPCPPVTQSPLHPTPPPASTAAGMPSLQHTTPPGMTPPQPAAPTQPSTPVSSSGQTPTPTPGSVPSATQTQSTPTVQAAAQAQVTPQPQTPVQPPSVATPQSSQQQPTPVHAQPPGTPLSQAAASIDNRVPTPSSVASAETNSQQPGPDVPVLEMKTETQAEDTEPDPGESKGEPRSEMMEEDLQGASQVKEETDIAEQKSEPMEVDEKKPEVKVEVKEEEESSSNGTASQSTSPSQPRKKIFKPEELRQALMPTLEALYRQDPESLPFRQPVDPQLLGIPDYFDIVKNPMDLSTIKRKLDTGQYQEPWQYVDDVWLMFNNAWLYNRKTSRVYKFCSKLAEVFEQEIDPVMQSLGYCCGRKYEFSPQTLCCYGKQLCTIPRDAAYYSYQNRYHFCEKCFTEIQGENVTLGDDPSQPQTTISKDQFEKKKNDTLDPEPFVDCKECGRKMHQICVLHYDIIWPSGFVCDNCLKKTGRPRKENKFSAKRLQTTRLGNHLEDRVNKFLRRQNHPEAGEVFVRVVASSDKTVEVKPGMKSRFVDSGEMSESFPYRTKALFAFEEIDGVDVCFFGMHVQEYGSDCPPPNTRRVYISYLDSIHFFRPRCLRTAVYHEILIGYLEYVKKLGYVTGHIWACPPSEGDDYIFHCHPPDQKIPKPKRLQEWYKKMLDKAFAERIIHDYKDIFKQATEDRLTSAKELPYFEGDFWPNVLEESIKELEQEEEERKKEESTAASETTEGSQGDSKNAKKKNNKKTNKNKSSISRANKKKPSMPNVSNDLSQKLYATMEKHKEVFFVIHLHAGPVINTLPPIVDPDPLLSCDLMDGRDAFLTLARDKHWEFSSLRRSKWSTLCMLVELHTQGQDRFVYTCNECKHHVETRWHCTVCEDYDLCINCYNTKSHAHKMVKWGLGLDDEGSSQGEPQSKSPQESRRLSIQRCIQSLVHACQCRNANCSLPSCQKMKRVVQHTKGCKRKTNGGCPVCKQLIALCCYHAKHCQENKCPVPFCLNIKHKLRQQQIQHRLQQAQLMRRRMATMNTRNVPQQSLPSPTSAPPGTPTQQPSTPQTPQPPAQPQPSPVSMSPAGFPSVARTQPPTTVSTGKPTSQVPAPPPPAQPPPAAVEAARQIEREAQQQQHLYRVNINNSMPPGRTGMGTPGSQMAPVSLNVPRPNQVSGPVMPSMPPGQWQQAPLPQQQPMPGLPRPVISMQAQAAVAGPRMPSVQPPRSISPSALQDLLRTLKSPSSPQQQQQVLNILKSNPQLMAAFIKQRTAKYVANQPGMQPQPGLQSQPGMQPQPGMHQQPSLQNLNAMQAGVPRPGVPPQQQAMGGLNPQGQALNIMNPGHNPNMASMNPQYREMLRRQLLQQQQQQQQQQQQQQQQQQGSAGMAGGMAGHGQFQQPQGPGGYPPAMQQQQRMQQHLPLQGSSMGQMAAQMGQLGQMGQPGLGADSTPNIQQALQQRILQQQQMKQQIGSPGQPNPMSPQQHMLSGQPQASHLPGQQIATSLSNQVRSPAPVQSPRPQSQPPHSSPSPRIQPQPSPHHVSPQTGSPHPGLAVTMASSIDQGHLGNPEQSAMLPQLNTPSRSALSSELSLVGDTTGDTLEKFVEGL
Chain of Bromodomain and WD repeat-containing protein 1 (Homo sapiens) (Q9NSI6 whole entry, the tested form may be a part): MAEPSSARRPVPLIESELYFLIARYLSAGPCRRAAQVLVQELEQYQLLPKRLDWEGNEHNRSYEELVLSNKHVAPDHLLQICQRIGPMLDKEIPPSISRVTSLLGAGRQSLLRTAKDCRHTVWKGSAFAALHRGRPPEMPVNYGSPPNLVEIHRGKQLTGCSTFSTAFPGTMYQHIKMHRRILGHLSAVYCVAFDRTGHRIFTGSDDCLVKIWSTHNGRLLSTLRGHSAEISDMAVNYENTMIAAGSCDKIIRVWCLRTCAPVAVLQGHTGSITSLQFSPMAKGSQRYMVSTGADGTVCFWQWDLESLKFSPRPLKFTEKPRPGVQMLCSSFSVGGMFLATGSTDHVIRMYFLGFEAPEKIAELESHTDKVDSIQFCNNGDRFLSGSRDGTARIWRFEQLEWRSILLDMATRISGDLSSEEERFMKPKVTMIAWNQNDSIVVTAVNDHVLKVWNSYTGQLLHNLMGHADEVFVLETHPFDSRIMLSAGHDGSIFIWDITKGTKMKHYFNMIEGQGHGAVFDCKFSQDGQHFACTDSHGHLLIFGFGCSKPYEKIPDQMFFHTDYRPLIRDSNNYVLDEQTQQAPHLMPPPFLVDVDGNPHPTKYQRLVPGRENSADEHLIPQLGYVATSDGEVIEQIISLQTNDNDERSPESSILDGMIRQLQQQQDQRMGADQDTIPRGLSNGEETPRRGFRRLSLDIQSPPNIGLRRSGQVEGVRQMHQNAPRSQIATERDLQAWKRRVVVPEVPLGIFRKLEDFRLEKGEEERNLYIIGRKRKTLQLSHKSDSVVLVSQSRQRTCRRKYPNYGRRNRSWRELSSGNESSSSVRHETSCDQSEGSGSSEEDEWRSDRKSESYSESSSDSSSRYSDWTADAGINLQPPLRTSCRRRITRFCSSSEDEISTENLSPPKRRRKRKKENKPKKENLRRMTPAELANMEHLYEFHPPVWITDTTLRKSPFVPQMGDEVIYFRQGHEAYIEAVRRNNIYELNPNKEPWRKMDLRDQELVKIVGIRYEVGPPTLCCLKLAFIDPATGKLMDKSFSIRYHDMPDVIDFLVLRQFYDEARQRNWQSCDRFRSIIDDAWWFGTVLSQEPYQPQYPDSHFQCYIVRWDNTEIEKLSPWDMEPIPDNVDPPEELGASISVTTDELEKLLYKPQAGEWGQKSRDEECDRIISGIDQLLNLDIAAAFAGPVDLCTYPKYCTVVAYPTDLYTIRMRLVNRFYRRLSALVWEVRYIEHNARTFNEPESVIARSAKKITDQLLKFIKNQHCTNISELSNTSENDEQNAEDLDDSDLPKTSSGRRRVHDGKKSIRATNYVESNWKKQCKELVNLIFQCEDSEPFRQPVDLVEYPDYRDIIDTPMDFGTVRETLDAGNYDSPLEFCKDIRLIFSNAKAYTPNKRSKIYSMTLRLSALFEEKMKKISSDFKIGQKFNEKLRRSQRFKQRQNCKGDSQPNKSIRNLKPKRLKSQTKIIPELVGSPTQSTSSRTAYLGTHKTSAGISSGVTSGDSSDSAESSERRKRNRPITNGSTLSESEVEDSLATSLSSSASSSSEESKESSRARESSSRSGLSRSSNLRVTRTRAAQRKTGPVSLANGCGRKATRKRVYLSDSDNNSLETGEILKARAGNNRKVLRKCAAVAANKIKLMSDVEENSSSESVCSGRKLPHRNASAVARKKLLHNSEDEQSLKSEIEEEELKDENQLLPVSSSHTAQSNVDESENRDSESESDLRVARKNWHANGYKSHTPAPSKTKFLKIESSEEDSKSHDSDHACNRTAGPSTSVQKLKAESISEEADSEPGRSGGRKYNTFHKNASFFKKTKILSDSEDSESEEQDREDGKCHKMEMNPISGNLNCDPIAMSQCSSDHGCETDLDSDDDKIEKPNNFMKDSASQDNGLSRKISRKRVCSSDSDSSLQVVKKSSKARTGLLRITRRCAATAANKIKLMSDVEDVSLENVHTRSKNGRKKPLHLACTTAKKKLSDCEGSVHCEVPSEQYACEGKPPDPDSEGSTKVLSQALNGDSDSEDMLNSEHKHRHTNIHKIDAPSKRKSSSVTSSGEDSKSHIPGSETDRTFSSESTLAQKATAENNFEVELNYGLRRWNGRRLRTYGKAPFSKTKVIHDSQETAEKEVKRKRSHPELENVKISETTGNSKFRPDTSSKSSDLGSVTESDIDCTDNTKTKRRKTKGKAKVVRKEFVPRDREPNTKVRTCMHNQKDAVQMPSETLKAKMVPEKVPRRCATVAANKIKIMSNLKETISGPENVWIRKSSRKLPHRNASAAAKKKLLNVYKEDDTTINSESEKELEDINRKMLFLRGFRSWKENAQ

On to `Cc1noc(C)c1-c1cc(O)cc(C(O)c2ccc(F)cc2)c1` (stereo not given), for which the IC50 in [1] (read-out: IC50) was 842 nM; in [1] (read-out: pIC50 (converted)), 851 nM.

As to `Cc1noc(C)c1-c1cc(O)cc(CN2CCOCC2)c1`, the IC50 was 956 nM in data set [1] (read-out: IC50) and 955 nM in data set [1] (read-out: pIC50 (converted)).

In the case of `Cc1noc(C)c1-c1cc(O)cc(C(O)c2ccc(Cl)cn2)c1` (stereo not given), the figures for the IC50 in data set [1] (read-out: IC50) and in data set [1] (read-out: pIC50 (converted)) were 495 nM and 490 nM, respectively.

In the case of `Cc1noc(C)c1-c1cc(O)cc(C(O)c2ccc(Cl)c(Cl)c2)c1` (stereo not given), the results for the IC50 in data set [1] (read-out: IC50) and in data set [1] (read-out: pIC50 (converted)) were 945 nM and 955 nM, respectively.

For `Cc1noc(C)c1-c1cc(O)cc(C(O)c2cccc(F)c2)c1` (stereo not given), the IC50 in data set [1] (read-out: IC50) is 793 nM; in data set [1] (read-out: pIC50 (converted)), 794 nM.

On to `Cc1noc(C)c1-c1cc(O)cc(C(=O)N2CCNCC2)c1`, for which the results for the IC50 in data set [1] (read-out: IC50) and in data set [1] (read-out: pIC50 (converted)) were 722 nM and 724 nM, respectively.

Take `Cc1ccc(C(O)c2cc(O)cc(-c3c(C)noc3C)c2)cc1` (stereo not given): the values for the IC50 in [1] (read-out: IC50) and in data set [1] (read-out: pIC50 (converted)) were 296 nM and 295 nM, respectively.

In the case of `Cc1noc(C)c1-c1cc(O)cc(CN2CCN(C)CC2)c1`, the IC50 in data set [1] (read-out: IC50) and in [1] (read-out: pIC50 (converted)) was 1230 nM each time.

With `Cc1noc(C)c1-c1cc(O)cc(CN2CCC(F)(F)CC2)c1`, the IC50 is 235 nM in data set [1] (read-out: IC50) and 234 nM in data set [1] (read-out: pIC50 (converted)). In addition, the half-life at 3 µM in data set [2] was determined as 27 min. Also, the microsomal CLint at 3 µM in data set [3] worked out at 51.4 µL/min/mg.

For the compound `Cc1noc(C)c1-c1cc(O)cc(C(O)C2CC2)c1` (stereo not given), the IC50 is 377 nM in [1] (read-out: IC50) and 380 nM in data set [1] (read-out: pIC50 (converted)).

Turning to `Cc1noc(C)c1-c1cc(O)cc(C(=O)N2CCOCC2)c1`, the IC50 in [1] (read-out: IC50) and in data set [1] (read-out: pIC50 (converted)) was 3800 nM each time.

`Cc1noc(C)c1-c1cc(O)cc(C(O)c2ccccc2F)c1` (stereo not given): the values for the IC50 in data set [1] (read-out: IC50) and in data set [1] (read-out: pIC50 (converted)) were 1420 nM and 1410 nM, respectively.

On to `Cc1noc(C)c1-c1cc(O)cc(C(O)c2ccccn2)c1` (stereo not given), for which the IC50 in data set [1] (read-out: IC50) and in data set [1] (read-out: pIC50 (converted)) was 4680 nM in each case.

On to `Cc1noc(C)c1-c1cc(O)cc(C(O)c2cccnc2)c1` (stereo not given), for which the Activity in data set [4] was determined as 1.8%; in data set [5], 100%; in data set [6] it was 1.5%; in data set [7], 100%; in [8], 1.1%; in [9] it was 98%. For the same compound, the Activity came out at 100% in [10]; 4.6% in data set [11]; 29% in data set [13]; 100% in [14]; 100% on Peregrin (Homo sapiens); 11% in data set [15]. The 50% growth inhibitory concentration (GI50) worked out at 1400 nM in the data set on MCF7, 4400 nM in the data set on HT-29 and 4880 nM in the data set with A498. Also, the IC50 in [1] (read-out: IC50) and in data set [1] (read-out: pIC50 (converted)) was 166 nM throughout. In addition, the half-life at 3 µM in data set [2] turned out to be 388 min. In [12], this compound had a Kd of 247 nM. In addition, the microsomal CLint at 3 µM in [3] came out at 3.57 µL/min/mg.

For the compound `Cc1noc(C)c1-c1cc(O)cc(CN2CCCCC2)c1`, the values for the IC50 in [1] (read-out: IC50) and in data set [1] (read-out: pIC50 (converted)) were 4280 nM and 4270 nM, respectively.

For `Cc1noc(C)c1-c1cc(O)cc(C(O)c2ccncc2)c1` (stereo not given), the IC50 in data set [1] (read-out: IC50) was 303 nM; in data set [1] (read-out: pIC50 (converted)), 302 nM.

`COc1ccccc1C(O)c1cc(O)cc(-c2c(C)noc2C)c1` (stereo not given): the IC50 in [1] (read-out: IC50) was 270 nM; in [1] (read-out: pIC50 (converted)) it was 269 nM.

Regarding `COc1ccc2c(c1)[C@]13CCCC[C@@H]1[C@H](C2)N(C)CC3` [DEXTROMETHORPHAN], the half-life at 3 µM in data set [2] was 54.5 min. Moreover, the microsomal CLint at 3 µM in data set [3] was 25.4 µL/min/mg.

As for `COc1cccc(C(O)c2cc(O)cc(-c3c(C)noc3C)c2)c1` (stereo not given), the IC50 in data set [1] (read-out: IC50) is 478 nM; in data set [1] (read-out: pIC50 (converted)), 479 nM.

For `COc1ccc(C(O)c2cc(O)cc(-c3c(C)noc3C)c2)cc1` (stereo not given), the values for the IC50 in [1] (read-out: IC50) and in data set [1] (read-out: pIC50 (converted)) were 585 nM and 589 nM, respectively.

As to `Cc1noc(C)c1-c1cc(O)cc(C(O)C2CCCCC2)c1` (stereo not given), the IC50 in [1] (read-out: IC50) and in data set [1] (read-out: pIC50 (converted)) was 166 nM throughout.

`Cc1noc(C)c1-c1cc(O)cc(Cc2ccccc2)c1`: the IC50 in data set [1] (read-out: IC50) and in data set [1] (read-out: pIC50 (converted)) was 1100 nM in each case.

With `Cc1noc(C)c1-c1cc(O)cc(CN2CCCC2)c1`, the IC50 was 3270 nM in data set [1] (read-out: IC50) and 3240 nM in data set [1] (read-out: pIC50 (converted)).

As for `Cc1noc(C)c1-c1cc(O)cc(CNCc2ccccc2)c1`, the values for the IC50 in data set [1] (read-out: IC50) and in data set [1] (read-out: pIC50 (converted)) were 2250 nM and 2240 nM, respectively.

For the compound `Cc1noc(C)c1-c1cc(O)cc(C(O)c2ccc(Cl)cc2)c1` (stereo not given), the IC50 in data set [1] (read-out: IC50) and in data set [1] (read-out: pIC50 (converted)) was 631 nM in each case.

Source of the values: ChEMBL document CHEMBL4118192, “BET bromodomain ligands: Probing the WPF shelf to improve BRD4 bromodomain affinity and metabolic stability” (Bioorg Med Chem, 2018).
